Measurements collected from several papers.
Lines come from different studies, so protocols differ.
MAOB: Amine oxidase [flavin-containing] B (MAOB, Homo sapiens, UniProt P27338)

`O=c1c2ccccc2[nH]c(=S)n1-c1ccccc1` gave an IC50 of 84.5 µM (Serine protease 1 (PRSS1, Bos taurus, UniProt P00760); enzyme activity, inhibitor).
`C#CCNc1nc(NCCCC2CCN(Cc3ccccc3)CC2)c(C#N)cc1C#N` gave an IC50 of over 100 µM (MAOB; enzyme activity, inhibitor, fluorescence; with preincubation).
For `COc1ccc(/C=C/C(=O)N2CCN(Cc3ccccc3)CC2)cc1OC`, the IC50 was 1.9 µM (MAOB; enzyme activity, inhibitor, fluorescence).
`C#CCNc1nc(NCCCCC2CCN(Cc3ccccc3)CC2)c(C#N)cc1C#N` has an IC50 of over 50 µM (MAOB; enzyme activity, inhibitor, fluorescence; with preincubation).
With `CSCC[C@@H]1NC(=O)[C@H](CC(N)=O)NC(=O)[C@H](CCCNC(=N)N)NC(=O)[C@H]([C@@H](C)O)NC(=O)[C@H](Cc2ccc(O)cc2)NC(=O)[C@@H](NC(=O)[C@H](C)N)CSSC[C@@H](C(N)=O)NC(=O)[C@H](CCC(N)=O)NC(=O)[C@H](CC(N)=O)NC1=O` the IC50 was 406 µM (Lysine-specific demethylase 4C (KDM4C, Homo sapiens, UniProt Q9H3R0); enzyme activity, inhibitor, TR-FRET).
`CCOc1ccccc1OCCN[C@H](C)Cc1ccc(OC)c(S(N)(=O)=O)c1` has an IC50 of 2.5 µM (Beta-1 adrenergic receptor (ADRB1, Homo sapiens, UniProt P08588); ligand displacement, radioligand).
`[Ba+2].[Cl-].[Cl-]` gave an IC50 of 8.2 µM (Inward rectifier potassium channel 2 (KCNJ2, Homo sapiens, UniProt P63252); ion current, inhibitor).
For `CC[C@H](C)[C@H](NC(=O)[C@H](Cc1c[nH]c2ccccc12)NC(=O)[C@H](C)NC(=O)[C@@H]1CSCC(=O)N[C@@H](Cc2ccc(O)cc2)C(=O)NCC(=O)N[C@@H](CCC(N)=O)C(=O)N[C@@H](CO)C(=O)N[C@@H](Cc2c[nH]cn2)C(=O)N[C@@H](CO)C(=O)N[C@@H](C)C(=O)N[C@@H](Cc2c[nH]c3ccccc23)C(=O)N1)C(=O)N[C@@H](CC(N)=O)C(=O)N[C@@H](Cc1ccc(O)cc1)C(=O)N[C@@H](CC(N)=O)C(=O)N1CCC[C@H]1C(N)=O`, the IC50 was 6 µM (Pancreatic alpha-amylase (Homo sapiens, UniProt P04746); enzyme activity, inhibitor, absorbance).
The IC50 of `CCCCNNC(=O)c1ccc(Br)cc1` is reported as over 100 µM (Histone deacetylase 9 (HDAC9, Homo sapiens, UniProt Q9UKV0); enzyme activity, inhibitor, fluorescence).
`CC(C)(C)c1ccc(NC(=O)c2ncn(CC(=O)NCc3ccc4c(c3)OCO4)n2)cc1` gave an IC50 of over 250 µM (Histone-lysine N-methyltransferase SUV39H2 (SUV39H2, Homo sapiens, UniProt Q9H5I1); enzyme activity, inhibitor).
For `C#CCNc1nc(NCCCC2CCN(Cc3ccccc3)CC2)c(C#N)c(-c2ccccc2)c1C#N`, the IC50 was over 100 µM (MAOB; enzyme activity, inhibitor, fluorescence; with preincubation).
`O=[N+]([O-])c1cc(Cl)c(O)c(Cl)c1` gave an IC50 of 0.7 µM (Sulfotransferase 1A1 (SULT1A1, Homo sapiens, UniProt P50225, R213H); enzyme activity, inhibitor).
